Reference: ChEMBL document CHEMBL1132728, “Inhibition of Escherichia coli glucosamine synthetase by novel electrophilic analogues of glutamine--comparison with 6-diazo-5-oxo-norleucine” (Bioorg Med Chem Lett, 2000)

Columns and labels:
Escherichia coli [1] = test: Limiting rate constant for inactivation of Escherichia coli glucosamine synthetase was determined
Outline: (§1)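 E. coli glucosamine synthetase was preincubated 15 min at 37 °C in 100 mM potassium phosphate, pH 7.5, with 10 mM fructose-6-phosphate and 50 mM KCl, then inhibitor was added. Timed aliquots were diluted 40-fold into the same buffer with 6 mM L-glutamine, and residual activity was read by colorimetric glutamate assay. The ln(residual activity)-versus-time plot gave t1/2, and kobs = ln2/t1/2. kobs versus [I] was fitted by Kitz–Wilson to give k+2 and Ki.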

[2] = Second order rate constant ([…]) was determined; outline: as §1
[3] = Steady-state inactivation rate constant for inactivation of Escherichia coli glucosamine synthetase was determined; outline: as §1
[4] = Second order rate constant ([…]) was determined; No inhibition at 200 uM
Escherichia coli [5] = test: Limiting rate constant for inactivation of Escherichia coli glucosamine synthetase was determined; No inhibition at 200 uM
[6] = Steady-state inactivation rate constant for inactivation of Escherichia coli glucosamine synthetase was determined; No inhibition at 200 uM
[7] = Second order rate constant ([…]) with Escherichia coli glucosamine synthetase; outline: as §1

SMILES | K+2 (Escherichia coli [1]) | K+2/Ki [2] | Ki [3] | K+2/Ki [4] | K+2 (Escherichia coli [5]) | Ki [6] | K+2/Ki [7]
N[C@@H](CCC(=O)CCl)C(=O)O | 0.19 min⁻¹ | 50 M⁻¹ s⁻¹ | 62.5 µM | – | – | – | –
N#CCC[C@H](N)C(=O)O | – | – | – | No inhibition | No inhibition | No inhibition | –
CC(=[N+]=[N-])C(=O)CC[C@H](N)C(=O)O | 0.02 min⁻¹ | 333 M⁻¹ s⁻¹ | 1.1 µM | – | – | – | –
C[S+](C)CC(=O)CC[C@H](N)C(=O)O | 0.12 min⁻¹ | 5330 M⁻¹ s⁻¹ | 0.37 µM | – | – | – | –
N[C@@H](CCC(=O)CBr)C(=O)O | 0.4 min⁻¹ | 2500 M⁻¹ s⁻¹ | 2.7 µM | – | – | – | –
[N-]=[N+]=CC(=O)CC[C@H](N)C(=O)O [6-DIAZO-5-OXO-L-NORLEUCINE] | 0.7 min⁻¹ | – | 9.5 µM | – | – | – | 1170 M⁻¹ s⁻¹
